Test results reported in ChEMBL document CHEMBL3526116, “Toxicological evaluation of acyl glucuronides of nonsteroidal anti-inflammatory drugs using human embryonic kidney 293 cells stably expressing human UDP-glucuronosyltransferase and human hepatocytes” (Drug Metab Dispos, 2011).

Key:
[1] = test system: HEK293; test: Cytotoxicity against HEK293 cells expressing UGT1A3 assessed as decrease in cell viability at 0.1 mM measured at 24 hrs by MTT assay; type: ADME, cell-based; conditions: human, hek293, 24 h, 100 µM
[2] = test system: HEK293; test: Cytotoxicity against mock transfected HEK293 cells assessed as decrease in cell viability by measuring intracellular ATP content at 0.1 mM by CellTiter-Glo luminescent assay; type: cell-based; conditions: human, hek293, 100 µM; TDE = time-dependent effect
Method in brief: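 Mock-transfected HEK293 cells seeded at 2 x 10^4 cells/well in DMEM with 0.5% FBS, drug added at once and incubated 6, 12 or 24 h. Viability read either by WST-8 (CCK-8) formazan absorbance at 450 nm or by intracellular ATP luminescence (CellTiter-Glo), as percent of control cells; mean ± SD of triplicates. Final DMSO ≤0.1%.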

[3] = test system: Hepatocyte; test: Cellular uptake in human hepatocytes at 0.1 mM measured at 6 hrs by LC-MS/MS analysis in absence of acyl glucuronidation inhibitor (-)-borneol; type: ADME, cell-based; conditions: 100 µM
Method in brief: (§1)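 Cryopreserved pooled human hepatocytes on collagen-coated wells, 2 × 10^5 cells/well in HCM medium with 0.5% FBS, preincubated 30 min with or without 1 mM (-)-borneol, then drug for 6 h; DMSO ≤0.2% final. Parent drug in cell fraction measured by LC-MS/MS after methanol/acetic acid extraction. Mean ± SD of triplicates.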

[4] = test system: HEK293; test: Cytotoxicity against mock transfected HEK293 cells assessed as decrease in cell viability at 0.1 mM […]; type: cell-based; conditions: human, hek293, 100 µM; TDE = time-dependent effect
[5] = target: T1, UDP-glucuronosyltransferase 1A4 (Homo sapiens, UniProt P22310); test: Activity of human UGT1A4 expressed in HEK293 cells assessed as enzyme-mediated diclofenac acyl-beta-D-glucuronide formation at 0.1 mM measured at 24 hrs by LC-MS/MS analysis; type: ADME, cell-based; conditions: hek293, 24 h, 100 µM
T1 sequence (P22310 whole entry): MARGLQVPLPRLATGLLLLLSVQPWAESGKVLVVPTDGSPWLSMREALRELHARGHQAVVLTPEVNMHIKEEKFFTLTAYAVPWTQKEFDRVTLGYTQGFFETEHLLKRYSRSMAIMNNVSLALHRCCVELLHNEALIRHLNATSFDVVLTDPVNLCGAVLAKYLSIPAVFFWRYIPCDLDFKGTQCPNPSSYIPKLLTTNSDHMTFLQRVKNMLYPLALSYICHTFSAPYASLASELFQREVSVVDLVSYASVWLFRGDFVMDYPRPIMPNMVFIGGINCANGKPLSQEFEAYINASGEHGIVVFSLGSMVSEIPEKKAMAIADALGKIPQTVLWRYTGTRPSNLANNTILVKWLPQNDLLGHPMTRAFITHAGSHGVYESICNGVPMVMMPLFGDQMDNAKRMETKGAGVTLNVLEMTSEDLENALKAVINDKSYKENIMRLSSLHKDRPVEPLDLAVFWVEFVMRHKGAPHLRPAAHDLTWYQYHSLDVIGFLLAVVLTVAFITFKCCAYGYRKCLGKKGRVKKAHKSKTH
Method in brief: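 HEK293 stably expressing human UGT1A4, 2 x 10^5 cells/well in DMEM with 0.5% FBS, drug exposure 6–24 h, DMSO ≤0.1% final. Acyl glucuronide in cell fraction and medium measured by LC-MS/MS after methanol/acetic acid (100:1) precipitation and centrifugation. Triplicate determinations.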

[6] = test system: HEK293; test: Cytotoxicity against HEK293 cells expressing UGT1A3 assessed as decrease in cell viability at 0.1 mM by MTT assay; type: ADME, cell-based; conditions: human, hek293, 100 µM; TDE = time-dependent effect
[7] = test system: HEK293; test: Genotoxicity in HEK293 cells expressing UGT1A3 assessed as DNA strand breaks at 0.1 mM after 24 hrs by comet assay; type: toxicity, cell-based; conditions: human, hek293, 24 h, 100 µM
Method in brief: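 HEK293 cells stably expressing UGT1A3, seeded 24 h before treatment and exposed 24 h in 0.5% FBS DMEM (vehicle 0.1% DMSO). Alkaline comet assay: low-melting agarose embedding, lysis pH 10 for 1 h at 4°C, 30 min unwinding in NaOH/EDTA, electrophoresis 300 mA for 20 min, ethidium bromide stain. Tail extent moment scored on 150-180 cells over more than 3 experiments, median (IQR).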

[8] = test system: HEK293; test: Cytotoxicity against HEK293 cells expressing UGT1A4 assessed as decrease in cell viability at 0.1 mM by MTT assay; type: ADME, cell-based; conditions: human, hek293, 100 µM; TDE = time-dependent effect
[9] = test system: HEK293; test: Cytotoxicity against HEK293 cells expressing UGT assessed as decrease in cell viability at 0.1 mM measured up to 72 hrs by MTT assay; type: ADME, cell-based; conditions: human, hek293, 72 h, 100 µM
Method in brief: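 Mock and UGT1A3/UGT1A4 stable HEK293 cells given drug for up to 72 h; viability measured by WST-8-based MTT assay.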

[10] = test system: HEK293; test: Cytotoxicity against HEK293 cells expressing UGT1A4 assessed as decrease in cell viability by measuring intracellular ATP content at 0.1 mM by CellTiter-Glo luminescent assay; type: ADME, cell-based; conditions: human, hek293, 100 µM; TDE = time-dependent effect
Method in brief: (§2)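 UGT1A3 or UGT1A4 stable HEK293 cells, 2 x 10^4 cells/well in 0.1 mL DMEM with 0.5% FBS, drug for 6, 12 or 24 h. Viability from intracellular ATP via CellTiter-Glo luminescence, expressed as percent of control cells. Mean ± SD of triplicates.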

[11] = test system: HEK293; test: Cytotoxicity against HEK293 cells expressing UGT assessed as LDH leakage at 0.1 mM after 6 to 24 hrs by spectrophotometric analysis relative to total cell LDH level; type: ADME, cell-based; conditions: human, hek293, 100 µM
Method in brief: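 Stable UGT-expressing or mock HEK293 lines in DMEM with 0.5% FBS, 2 x 10^4 cells/well, drug for 6, 12 or 24 h. LDH released into medium read at 490 nm (690 nm reference); percentage calculated against maximum release from control cells lysed with 1% Triton X-100.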

[12] = target: T2, UDP-glucuronosyltransferase 1A3 (Homo sapiens, UniProt P35503); test: Activity of human UGT1A3 expressed in HEK293 cells assessed as enzyme-mediated diclofenac acyl-beta-D-glucuronide formation at 0.1 mM measured at 24 hrs by LC-MS/MS analysis; type: ADME, cell-based; conditions: hek293, 24 h, 100 µM
T2 sequence (P35503 whole entry): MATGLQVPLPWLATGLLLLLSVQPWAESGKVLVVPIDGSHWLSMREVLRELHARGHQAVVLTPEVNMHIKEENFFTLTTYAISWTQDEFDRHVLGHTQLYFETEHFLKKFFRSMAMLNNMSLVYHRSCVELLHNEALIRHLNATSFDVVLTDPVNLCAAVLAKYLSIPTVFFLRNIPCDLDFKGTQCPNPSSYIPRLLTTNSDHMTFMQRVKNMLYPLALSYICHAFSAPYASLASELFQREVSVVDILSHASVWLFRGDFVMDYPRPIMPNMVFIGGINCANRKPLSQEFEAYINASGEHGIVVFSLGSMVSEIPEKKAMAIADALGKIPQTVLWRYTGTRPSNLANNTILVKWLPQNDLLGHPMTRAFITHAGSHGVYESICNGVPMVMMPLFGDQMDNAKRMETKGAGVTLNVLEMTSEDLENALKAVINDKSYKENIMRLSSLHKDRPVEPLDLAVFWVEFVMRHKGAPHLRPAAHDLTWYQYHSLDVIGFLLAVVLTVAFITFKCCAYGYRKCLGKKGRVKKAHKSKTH
Method in brief: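 HEK293 stably expressing human UGT1A3 (G418-selected), 2 x 10^5 cells/well in 1 mL DMEM with 0.5% FBS, exposed immediately to drug for 6, 12 or 24 h; DMSO ≤0.1% final. Cells and medium separated by centrifugation, cell fraction resuspended in PBS; aliquots mixed 1:1 with methanol/acetic acid (100:1), spun, supernatant analysed by LC-MS/MS. Triplicate determinations, mean ± SD.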

[13] = test system: Hepatocyte; test: Cellular uptake in human hepatocytes at 0.1 mM measured at 6 hrs by LC-MS/MS analysis in presence of acyl glucuronidation inhibitor (-)-borneol; type: ADME, cell-based; conditions: 100 µM; method in brief: as §1
[14] = test system: HEK293; test: Cytotoxicity against HEK293 cells expressing UGT1A3 assessed as decrease in cell viability by measuring intracellular ATP content at 0.1 mM by CellTiter-Glo luminescent assay; type: ADME, cell-based; conditions: human, hek293, 100 µM; TDE = time-dependent effect; method in brief: as §2

## O=C([O-])Cc1ccccc1Nc1c(Cl)cccc1Cl.[Na+] [DICLOFENAC SODIUM]
[1]
  Activity: Non-toxic
[2]
  Activity: tde
[3]
  Drug uptake: Active
[4]
  Activity: tde
[5]
  Drug metabolism: metabolite_not_detected
[6]
  Activity: tde
[7]
  Activity: Non-toxic
[8]
  Activity: tde
[9]
  Activity: Non-toxic
[10]
  Activity: tde
[11]
  Activity: < 5.4%
[12]
  Drug metabolism: metabolite_detected
[13]
  Drug uptake: Active
[14]
  Activity: tde
